What all share (type): functional
What all share (details): read-out: Diameter of inhibition zone

The test system of one test is Enterococcus faecalis. Nature of the test: Antibacterial activity against Streptococcus faecalis NCIB 775 at 1000 ug/disk after 24 hrs by disk diffusion assay. An outline of the steps:
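Test material loaded onto 6 mm sterile filter-paper discs. Each disc sits at the centre of a plate of 15 ml plate count agar overlaid with 3 ml soft nutrient agar (nutrient broth + 0.7% agar) carrying 1% of a 16–18 h culture. Activity is read as the diameter of the no-growth zone around the disc.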
For orientation: A growth-free zone around the sample is the usual read-out of agar diffusion tests.

Test [1] deals with Geobacillus stearothermophilus. Description: Antibacterial activity against Bacillus stearothermophilus NCA 1518 at 1000 ug/disk after 24 hrs by disk diffusion assay. In outline: (§1)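 Sterile 6 mm filter-paper disc bearing sample set in the centre of a Petri dish of 15 ml plate count agar. Overlaid with 3 ml soft nutrient agar (nutrient broth + 0.7% agar) seeded with 1% of a 16–18 h culture of the test strain. Read-out is the diameter of the growth-free zone around the disc.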

The test system of the next test is Bacillus cereus. Nature of the test: Antibacterial activity against Bacillus cereus NCIB 3329 at 500 ug/disk after 24 hrs by disk diffusion assay. An outline of the steps:
as §1

For another test, the system named is Bacillus subtilis. Description: Antibacterial activity against Bacillus subtilis NCIB 3610 at 1000 ug/disk after 24 hrs by disk diffusion assay. In outline: as §1
The next test deals with Staphylococcus aureus. Description: Antibacterial activity against Staphylococcus aureus T-AQ 49/YF29 at 1000 ug/disk after 24 hrs by disk diffusion assay. An outline of the steps: as §1

A word on the zone of inhibition: it is the extent of the growth-free halo in a diffusion test.

Take `CCCCCC/C=C\CCCCCCCC(=O)O` [PALMITOLEIC ACID]: the zone of inhibition at 1000 µg/disc in the test on Enterococcus faecalis is 20 mm; in test [1], 45 mm; with Bacillus subtilis, 14 mm; in the test on Staphylococcus aureus, 22 mm. Moreover, the zone of inhibition at 500 µg/disc in the test on Bacillus cereus turned out to be 14 mm.

The values are drawn from ChEMBL document CHEMBL1148178, “Dicranin, an antimicrobial and 15-lipoxygenase inhibitor from the moss Dicranum scoparium” (1993).
